ChEMBL document CHEMBL1135862, “Bioactive 4-substituted-6-methyl-2-pyrones with promising cytotoxicity against A2780 and K562 cell lines” (Bioorg Med Chem Lett, 2002)

Columns and labels:
Bacillus subtilis [1] = test: Antimicrobial activity against Bacillus subtilis after 96h incubation; type: functional
How it was run: (§1)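 Agar diffusion on cellulose disks loaded with 200 µg compound each. Bacteria read after 96 h, yeasts after 48 h. Activity is recorded as the radius in mm, or percent, of the inhibition zone. Squalestatin S1 (200 µg/disk) served as control in the yeast assay.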

A2780 = test: Inhibitory concentration in vitro for cytotoxic activity against A 2780 human ovarian carcinoma cells; type: functional, cell-based
How it was run: (§2)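 MTT assay in 96-well plates, seeding 400–1000 cells/well. Cells recover 24 h, then drug in medium is added, three wells per dose. Incubate 5 days at 37 °C in 5% CO₂. Add MTT (3 mg/mL) for 3 h, dissolve formazan in DMSO, read at 540 nm minus 620 nm. Percent growth inhibition per dose comes from duplicate experiments, reported as mean and SD; IC50 is derived from these.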

Escherichia coli [2] = test: Antimicrobial activity against the Escherichia coli after 96 hr incubation; type: functional; set-up: concentration or dose not given beside the values; how it was run: as §1
Staphylococcus aureus [3] = test: Antimicrobial activity against Staphylococcus aureus after 96h incubation; type: functional; how it was run: as §1
Escherichia coli [4] = test: Antimicrobial activity against Escherichia coli after 96h incubation; type: functional; how it was run: as §1
K562 = test: Inhibitory concentration in vitro for cytotoxic activity against K 562 human chronic myelogenous leukemia cells; type: functional, cell-based; how it was run: as §2
[5] = test system: Schizosaccharomyces pombe; test: (§3) Antimicrobial activity against Schizosaccharomyces pombe after 48 hr incubation; type: functional; set-up: concentration or dose not given beside the values; how it was run: as §1
[6] = test system: Schizosaccharomyces pombe; test: as §3; type: functional; how it was run: as §1
Saccharomyces cerevisiae [7] = test: Antimicrobial activity against Saccharomyces cerevisiae after 48 hr incubation; type: functional; how it was run: as §1
Bacillus subtilis [8] = test: Antimicrobial activity against Bacillus subtilis after 96 hr incubation; type: functional; set-up: concentration or dose not given beside the values; how it was run: as §1
Candida albicans [9] = test: Antimicrobial activity against Candida albicans after 48 hr incubation; type: functional; how it was run: as §1
Staphylococcus aureus [10] = test: The compound was evaluated for anti microbial activity against Staphylococcus aureus after 96 hr incubation; type: functional; set-up: concentration or dose not given beside the values; how it was run: as §1
Candida albicans [11] = test: Anti fungal activity against Candida albicans after 48 hr incubation; type: functional; set-up: concentration or dose not given beside the values; how it was run: as §1
Saccharomyces cerevisiae [12] = test: Compound was evaluated for anti fungal activity against Saccharomyces cerevisiae after 48 hr incubation; type: functional; how it was run: as §1

| SMILES | Inhibition (Bacillus subtilis [1]) [mm] | IC50 (A2780) [µM] | Inhibition (Escherichia coli [2]) [%] | Inhibition (Staphylococcus aureus [3]) [mm] | Inhibition (Escherichia coli [4]) [mm] | IC50 (K562) [µM] | Inhibition [5] [%] | Inhibition [6] [mm] | Inhibition (Saccharomyces cerevisiae [7]) [mm] | Inhibition (Bacillus subtilis [8]) [%] | Inhibition (Candida albicans [9]) [mm] | Inhibition (Staphylococcus aureus [10]) [%] | Inhibition (Candida albicans [11]) [%] | Inhibition (Saccharomyces cerevisiae [12]) [%] |
| --- | --- | --- | --- | --- | --- | --- | --- | --- | --- | --- | --- | --- | --- | --- |
| Cc1cc(CCc2ccccc2)cc(=O)o1 | 18 | > 50 | 22.7 | 0 | 20 | > 50 | 11.4 | 10 | 0 | 20.5 | 0 |  |  |  |
| Cc1cc(-c2ccc(C=O)cc2)cc(=O)o1 | 18 | 19.2 | 17 | 18 | 15 | 26 | 15.9 | 14 | 0 | 20.5 | 0 | 20.5 |  |  |
| CCCCCCC#Cc1cc(C)oc(=O)c1 | 17 | 3.4 | 19.3 | 18 | 17 | 20.3 | 54.5 | 48 | 0 | 19.3 | 0 | 20.5 |  |  |
| C#Cc1cc(C)oc(=O)c1 | 17 | 3.1 | 18.2 | 30 | 16 | 2 | 45.5 | 40 | 40 | 19.3 | 36 | 34.1 | 40.9 | 45.4 |
| Cc1cc(-c2ccc(Cl)cc2)cc(=O)o1 | 18 | > 50 | 22.7 | 20 | 20 | > 50 |  | 0 | 0 | 20.5 | 0 | 22.7 |  |  |
| CCCCc1cc(C)oc(=O)c1 | 20 | > 50 | 25 | 0 | 22 | > 50 |  | 0 | 0 | 22.7 | 0 |  |  |  |
| COc1ccc(-c2cc(C)oc(=O)c2)cc1 | 17 | > 50 | 22.7 | 0 | 20 | > 50 | 22.7 | 20 | 0 | 19.3 | 0 |  |  |  |
| CCCCCC#Cc1cc(C)oc(=O)c1 | 19 | 2.9 | 21.6 | 21 | 19 | 11.1 | 56.8 | 50 | 0 | 21.6 | 22 | 23.9 | 25 |  |
| CCCCCCCCc1cc(C)oc(=O)c1 | 19 |  | 25 | 18 | 22 |  | 34.1 | 30 | 0 | 21.6 | 20 | 20.5 | 22.7 |  |
| Cc1cc(C#CCOC2CCCCO2)cc(=O)o1 (stereo not given) | 20 | 2.1 | 19.3 | 30 | 17 | 4 | 20.5 | 18 | 0 | 22.7 | 13 | 34.1 | 14.8 |  |
| CCOCCc1cc(C)oc(=O)c1 |  | > 50 |  |  |  | > 50 |  | 0 |  |  |  |  |  |  |
| CCCCCc1cc(C)oc(=O)c1 | 23 | > 50 | 25 | 0 | 22 | > 50 | 25 | 22 | 0 | 26.1 | 0 |  |  |  |
| CCCCCCc1cc(C)oc(=O)c1 | 21 | > 50 | 28.4 | 0 | 25 | > 50 | 29.5 | 26 | 0 | 23.9 | 11 |  | 12.5 |  |
| Cc1cc(C#Cc2ccc([N+](=O)[O-])cc2)cc(=O)o1 | 6 |  |  | 0 | 0 |  | 10.2 | 9 | 0 | 6.8 | 0 |  |  |  |
| CC(=O)Nc1ccc(C#Cc2cc(C)oc(=O)c2)cc1 | 6 |  |  | 16 | 0 |  |  | 0 | 0 | 6.8 | 0 | 18.2 |  |  |
| Cc1cc(C#Cc2ccccc2)cc(=O)o1 | 19 | 1.8 | 22.7 | 0 | 20 | 4 | 42 | 37 | 0 | 21.6 | 0 |  |  |  |
| CCC/C=C/c1cc(C)oc(=O)c1 | 16 |  | 21.6 | 20 | 19 |  | 31.8 | 28 | 0 | 18.2 | 16 | 22.7 | 18.2 |  |
| Cc1cc(-c2ccccc2)cc(=O)o1 | 18 | > 50 | 22.7 | 18 | 20 | > 50 |  | 0 | 0 | 20.5 | 0 | 20.5 |  |  |
| Cc1ccc(-c2cc(C)oc(=O)c2)cc1 | 19 | > 50 | 20.4 | 0 | 18 | > 50 |  | 0 | 0 | 21.6 | 0 |  |  |  |
| CCCCC#Cc1cc(C)oc(=O)c1 | 17 | 7 | 22.7 | 0 | 20 | 15.5 | 51.1 | 45 | 0 | 19.3 | 20 |  | 22.7 |  |
| CCCC#Cc1cc(C)oc(=O)c1 | 18 | 4.8 | 25 | 21 | 22 | 17.8 | 32.9 | 29 | 0 | 20.5 | 11 | 23.9 | 12.5 |  |
| Cc1cc(/C=C/c2ccccc2)cc(=O)o1 | 18 | > 50 | 19.3 | 0 | 17 | > 50 | 20.5 | 18 | 0 | 20.5 | 0 |  |  |  |
| CCCCC/C=C/c1cc(C)oc(=O)c1 | 18 | > 50 | 20.5 | 17 | 18 | > 50 | 38.6 | 34 | 0 | 20.5 | 21 | 19.3 | 23.9 |  |
| CCCCCC/C=C/c1cc(C)oc(=O)c1 | 18 | > 50 | 22.7 | 18 | 20 | > 50 | 32.9 | 29 | 0 | 20.5 | 20 | 20.5 | 22.7 |  |
| CCCC/C=C/c1cc(C)oc(=O)c1 | 18 |  | 20.5 | 0 | 18 |  | 45.5 | 40 | 0 | 20.5 | 24 |  | 27.3 |  |
